Assay [1] addresses T1, D(2) dopamine receptor (Homo sapiens, UniProt P14416). Put plainly: Displacement of [3H]spiperone from human dopamine D2 long receptor expressed in CHO cell membranes. An outline of the steps:
(§1)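 Membranes of CHO cells stably expressing each human receptor; [³H]spiperone final 0.1–0.2 nM (D2long), 0.2 nM (D2short), 0.2–0.4 nM (D3), 0.15–0.35 nM (D4.4), set by K_D. Protein per well 4–6, 1–4, 1–6 and 5–6 µg respectively. EC50 from competition curves by non-linear regression, converted to Ki with Cheng–Prusoff; Ki mean of 3–7 independent experiments in triplicate.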
On the technique in general: In a radioligand displacement assay an active substance lowers the binding of a labelled ligand.

For assay [2], the species on record is Homo sapiens. Put plainly: Selectivity index, ratio of Ki for human dopamine D2 short receptor to Ki for human dopamine D3 receptor. An outline of the steps:
(§2)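 Ratio of Ki at D2long or D2short to Ki at D3, with both Ki values from [³H]spiperone competition on CHO membranes stably expressing the human receptors.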

In assay [3] the test system is D(3) dopamine receptor (Homo sapiens), P35462 [L89K]. Put plainly: Activation of human dopamine D3 receptor L89K mutant expressed in HEK293 cells co-expressing GaqG66Di5- incubated for 120 mins by scintillation counting based myo-[3H]inositol phosphate accumulation assay relative to control. Format: functional, cell-based. Put shortly:
(§3)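 HEK293T cells transiently co-transfected with human D3 (wild type or L89K mutant) plus GαqG66Di5; 24 h later seeded and labelled with myo-[³H]inositol. Next day, compounds in Tris/EDTA/MgCl2/DTT buffer pH 7.4 with 10 mM LiCl for 120 min at 37 °C. Total IP isolated by anion exchange and counted by scintillation; expressed as fold over basal (unstimulated = 1).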

Assay [4] concerns the target T2, D(3) dopamine receptor (Homo sapiens, UniProt P35462). The assay is described as follows: Activation of wild type human dopamine D3 receptor expressed in HEK293 cells co-expressing GaqG66Di5- incubated for 120 mins by scintillation counting based myo-[3H]inositol phosphate accumulation assay relative to quinpirole. Format: functional, cell-based. An outline of the steps:
as §3

For assay [5], the target named is T1, D(2) dopamine receptor. Put plainly: Displacement of [3H]spiperone from human dopamine D2 short receptor expressed in CHO cell membranes. An outline of the steps: as §1
Assay [6] deals with T3, D(4) dopamine receptor (Homo sapiens, UniProt P21917).
T3 sequence (P21917 whole entry): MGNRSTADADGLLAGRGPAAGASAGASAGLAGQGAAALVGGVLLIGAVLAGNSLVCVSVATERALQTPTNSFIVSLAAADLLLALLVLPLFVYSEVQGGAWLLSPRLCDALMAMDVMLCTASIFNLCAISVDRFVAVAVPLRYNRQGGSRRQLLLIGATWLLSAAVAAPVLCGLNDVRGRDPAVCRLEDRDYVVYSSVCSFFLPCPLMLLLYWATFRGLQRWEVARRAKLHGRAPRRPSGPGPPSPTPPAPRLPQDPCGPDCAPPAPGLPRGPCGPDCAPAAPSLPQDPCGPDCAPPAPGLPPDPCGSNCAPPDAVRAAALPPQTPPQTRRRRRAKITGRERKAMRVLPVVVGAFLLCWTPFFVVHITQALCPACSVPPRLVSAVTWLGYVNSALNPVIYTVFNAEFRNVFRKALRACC
Put plainly: Displacement of [3H]spiperone from human dopamine D4.4 receptor expressed in CHO cell membranes. An outline of the steps:
as §1

In assay [7] the target is D(3) dopamine receptor (Homo sapiens, UniProt P35462, L89K). Put plainly: Activation of human dopamine D3 receptor L89K mutant expressed in HEK293 cells co-expressing GaqG66Di5- incubated for 120 mins by scintillation counting based myo-[3H]inositol phosphate accumulation assay. The class given is functional, cell-based.
D(3) dopamine receptor (Homo sapiens, UniProt P35462, L89K), sequence (P35462 as listed by the source L89K): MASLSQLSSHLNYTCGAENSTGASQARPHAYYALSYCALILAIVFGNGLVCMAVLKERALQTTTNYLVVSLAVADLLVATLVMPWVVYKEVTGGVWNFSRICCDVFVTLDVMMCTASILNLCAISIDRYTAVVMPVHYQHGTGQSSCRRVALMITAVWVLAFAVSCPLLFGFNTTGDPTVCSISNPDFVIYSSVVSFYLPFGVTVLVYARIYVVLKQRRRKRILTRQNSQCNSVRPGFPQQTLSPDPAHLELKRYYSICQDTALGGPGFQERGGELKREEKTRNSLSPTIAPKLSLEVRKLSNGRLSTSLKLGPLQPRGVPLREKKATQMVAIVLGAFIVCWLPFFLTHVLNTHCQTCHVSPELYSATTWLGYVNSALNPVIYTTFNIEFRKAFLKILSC
Assay [8] concerns the target T2, D(3) dopamine receptor. Put plainly: Activation of wild type human dopamine D3 receptor expressed in HEK293 cells co-expressing GaqG66Di5- incubated for 120 mins by scintillation counting based myo-[3H]inositol phosphate accumulation assay. Format: functional, cell-based.
Assay [9] deals with T2, D(3) dopamine receptor. The assay is described as follows: Displacement of [3H]spiperone from human dopamine D3 receptor expressed in CHO cell membranes. An outline of the steps: as §1
The species entered for assay [10] is Homo sapiens. The assay is described as follows: Selectivity index, ratio of Ki for human dopamine D2 long receptor to Ki for human dopamine D3 receptor. Put shortly:
as §2

Assay [11] has as its target 5-hydroxytryptamine receptor 2A (Homo sapiens, UniProt P28223). Put plainly: Displacement of [3H]ketanserin from human 5HT2A receptor expressed in HEK293 cell membranes. Put shortly:
(§4)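 Homogenates from HEK 293 cells transiently transfected (calcium phosphate) with the human receptor gene in pcDNA3.1. [³H]SCH23390 at 0.3–0.7 nM (D1) or 0.4–0.5 nM (D5); [³H]ketanserin at 0.3–0.5 nM (5-HT2A). Competition curves fitted by non-linear regression, EC50 converted to Ki via Cheng–Prusoff.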

In assay [12] the target is D(1A) dopamine receptor (Homo sapiens, UniProt P21728). The assay is described as follows: Displacement of [3H]SCH23390 from human dopamine D1 receptor expressed in HEK293 cell membranes. Put shortly:
as §4

Assay [13] is described as follows: Displacement of [3H][…] from porcine cerebral cortex 5HT1A receptor. The class given is tissue-based, Sus scrofa. Put shortly: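 Porcine cerebral cortex homogenates as receptor source; [³H][…] at 0.2–0.33 nM for 5-HT1A. Protein measured by Lowry against bovine serum albumin. Competition curves fitted by non-linear regression, EC50 converted to Ki via Cheng–Prusoff.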

In assay [14] the target is D(1B) dopamine receptor (Homo sapiens, UniProt P21918). Put plainly: Displacement of [3H]SCH23390 from human dopamine D5 receptor expressed in HEK293 cell membranes. An outline of the steps: as §4
D(1B) dopamine receptor, sequence (P21918 whole entry): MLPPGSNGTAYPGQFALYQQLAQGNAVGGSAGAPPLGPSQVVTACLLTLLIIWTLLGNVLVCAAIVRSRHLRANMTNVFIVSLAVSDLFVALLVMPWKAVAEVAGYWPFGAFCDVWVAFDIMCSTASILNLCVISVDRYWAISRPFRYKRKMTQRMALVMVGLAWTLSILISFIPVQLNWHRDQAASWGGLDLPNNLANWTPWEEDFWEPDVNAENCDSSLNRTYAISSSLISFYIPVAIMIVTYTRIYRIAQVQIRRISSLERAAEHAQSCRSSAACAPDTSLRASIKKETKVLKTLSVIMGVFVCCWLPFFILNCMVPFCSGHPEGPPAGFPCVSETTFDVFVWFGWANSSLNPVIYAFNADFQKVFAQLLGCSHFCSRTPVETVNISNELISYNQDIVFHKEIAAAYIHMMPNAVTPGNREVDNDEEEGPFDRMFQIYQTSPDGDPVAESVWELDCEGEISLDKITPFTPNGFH
Assay [15] in a line: Displacement of [3H]prazosin from porcine cerebral cortex alpha1 adrenoceptor. The class given is tissue-based, Sus scrofa.

A word on the Ki: it is a dissociation constant, usually derived from enzyme kinetics or from competition with a known ligand. For orientation: EC50 means the concentration giving half of the maximal effect.

T2 sequence (P35462 whole entry): as the sequence (P35462 as listed by the source L89K) above, with S9G, K89L counted along it
T1 sequence (P14416 whole entry): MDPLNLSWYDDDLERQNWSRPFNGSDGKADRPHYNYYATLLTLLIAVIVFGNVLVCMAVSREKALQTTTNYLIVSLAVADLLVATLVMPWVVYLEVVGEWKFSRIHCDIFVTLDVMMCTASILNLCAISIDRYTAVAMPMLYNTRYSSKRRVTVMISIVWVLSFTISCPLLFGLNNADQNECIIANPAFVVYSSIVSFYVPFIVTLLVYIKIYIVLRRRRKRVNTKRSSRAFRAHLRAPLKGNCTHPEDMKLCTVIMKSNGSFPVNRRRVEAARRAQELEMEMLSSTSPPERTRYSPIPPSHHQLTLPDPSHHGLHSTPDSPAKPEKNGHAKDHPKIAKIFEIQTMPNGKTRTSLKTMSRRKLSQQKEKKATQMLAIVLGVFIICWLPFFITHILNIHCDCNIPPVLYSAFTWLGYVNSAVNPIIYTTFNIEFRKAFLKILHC
D(3) dopamine receptor (Homo sapiens), P35462 [L89K], sequence (P35462 as listed by the source): as the sequence (P35462 as listed by the source L89K) above
5-hydroxytryptamine receptor 2A, sequence (P28223 whole entry): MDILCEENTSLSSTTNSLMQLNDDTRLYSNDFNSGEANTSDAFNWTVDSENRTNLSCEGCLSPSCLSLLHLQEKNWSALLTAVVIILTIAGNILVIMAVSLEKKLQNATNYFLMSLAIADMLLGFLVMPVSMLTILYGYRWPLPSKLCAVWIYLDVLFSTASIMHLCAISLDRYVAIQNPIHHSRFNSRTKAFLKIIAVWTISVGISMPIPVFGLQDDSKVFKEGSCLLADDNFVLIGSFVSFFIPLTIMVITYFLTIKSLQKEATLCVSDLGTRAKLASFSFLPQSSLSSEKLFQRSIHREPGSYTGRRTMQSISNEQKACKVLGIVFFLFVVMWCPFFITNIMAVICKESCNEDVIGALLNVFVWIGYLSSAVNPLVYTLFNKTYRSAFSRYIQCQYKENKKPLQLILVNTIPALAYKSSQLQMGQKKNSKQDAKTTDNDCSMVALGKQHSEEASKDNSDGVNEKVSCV
D(1A) dopamine receptor, sequence (P21728 whole entry): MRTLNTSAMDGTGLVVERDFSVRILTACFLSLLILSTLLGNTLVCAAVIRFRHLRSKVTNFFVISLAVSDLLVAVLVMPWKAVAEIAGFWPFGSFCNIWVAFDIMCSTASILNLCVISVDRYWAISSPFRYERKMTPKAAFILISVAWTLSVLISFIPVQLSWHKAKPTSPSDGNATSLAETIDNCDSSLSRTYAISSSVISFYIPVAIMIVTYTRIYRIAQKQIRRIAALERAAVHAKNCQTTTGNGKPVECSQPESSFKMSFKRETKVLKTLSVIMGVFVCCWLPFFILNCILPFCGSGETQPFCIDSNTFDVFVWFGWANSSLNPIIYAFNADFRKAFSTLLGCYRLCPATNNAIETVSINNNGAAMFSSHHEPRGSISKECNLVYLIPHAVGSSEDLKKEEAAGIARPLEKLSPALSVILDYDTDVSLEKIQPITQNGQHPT

On to `CCCN(CCCCNC(=O)/N=N/c1cc(F)c(F)c(F)c1)C1Cc2ccccc2C1`, for which the Ki in assay [1] is 40 nM; in assay [5], 12 nM; in [6], 40 nM; in assay [9], 4.9 nM. Besides, the Ratio Ki in [2] is 2.4; in [10] it was 8.2. The Efficacy in assay [3] was found to be 101%; in assay [4], 90%. In addition, the EC50 came out at 114 nM in assay [7] and 11 nM in assay [8].

Turning to `COc1ccccc1N1CCN(CCCCNC(=O)/N=N/c2cc(F)c(F)c(F)c2)CC1`, the Ki in assay [1] is 6.6 nM; in assay [5], 9.5 nM; in [6], 47 nM; in assay [9], 1.4 nM. The Ratio Ki in [2] was determined as 6.8; in assay [10], 4.7.

Regarding `CCCN(CCNC(=O)/N=N/c1ccc(F)c(F)c1)C1Cc2ccccc2C1`, the inhibition constant (Ki) was determined as 3.9 nM in assay [1], 8.5 nM in assay [5], 2 nM in [6] and 2.8 nM in assay [9]. For the same compound, the Ratio Ki in assay [2] was determined as 3; in assay [10] it was 1.4.

With `CCCN(CCNC(=O)/N=N/c1cc(F)c(F)c(F)c1)C1Cc2ccccc2C1`, the inhibition constant Ki amounted to 110 nM in assay [1]; 510 nM in [11]; 2600 nM in assay [12]; 73 nM in assay [5]; 3.3 nM in [13]; 10 nM in assay [6]. Besides, the Ki is 87 nM in assay [9], 3800 nM in assay [14] and 900 nM in assay [15]. Besides, the figures for the Ratio Ki in assay [2] and in assay [10] were 0.84 and 1.3, respectively.

For `CCCN(CCCCNC(=O)/C=C/c1ccc(F)cc1)C1Cc2ccccc2C1`, the inhibition constant Ki in assay [1] came to 19 nM; in [11], 89 nM; in assay [12], 1300 nM; in assay [5], 2.9 nM; in assay [13] it was 5 nM; in assay [6] it was 16 nM. Further, the Ki in [9] was found to be 0.31 nM; in [14], 2900 nM; in assay [15], 120 nM. Besides, the Ratio Ki in assay [2] is 9.4; in [10], 61.

For `CCCN(CCNC(=O)/C=C/c1ccc(F)cc1)C1Cc2ccccc2C1`, the inhibition constant Ki in [1] is 43 nM; in assay [11] it was 210 nM; in [12], 2200 nM; in assay [5] it was 13 nM; in assay [13] it was 4.3 nM; in assay [6], 1.4 nM. Also, the inhibition constant Ki in [9] was determined as 14 nM; in assay [14], 11000 nM; in [15], 58 nM. Also, the Ratio Ki in [2] came to 0.93; in assay [10], 3.1.

In the case of `CCCN(CCNC(=O)/N=N/c1ccc(F)cc1)C1Cc2ccccc2C1`, the Ki in assay [1] worked out at 5 nM; in [5] it was 4 nM; in [6] it was 0.99 nM; in assay [9], 1.4 nM. For the same compound, the Ratio Ki in assay [2] came out at 2.9; in assay [10] it was 3.6.

On to `COc1ccccc1N1CCN(CCCCNC(=O)/N=N/c2ccc(F)cc2)CC1`, for which the results for the Ratio Ki in [2] and in assay [10] were 11 and 13, respectively. Besides, the Ki in assay [5] is 34 nM; in assay [13] it was 3.3 nM; in assay [9] it was 3 nM; in [15], 5.2 nM.

As for `COc1ccccc1N1CCN(CCCCNC(=O)/N=N/c2ccc(F)c(F)c2)CC1`, the inhibition constant Ki in assay [1] was determined as 7.5 nM; in assay [5], 12 nM; in assay [6], 36 nM; in assay [9] it was 0.72 nM. Also, the Ratio Ki in assay [2] is 16; in [10], 10.

Consider `CCCN(CCCCNC(=O)/N=N/c1ccc(F)c(F)c1)C1Cc2ccccc2C1`, for which the Ki came to 25 nM in assay [1], 13 nM in assay [5], 31 nM in assay [6] and 2 nM in assay [9]. The values for the Ratio Ki in assay [2] and in assay [10] were 6.5 and 13, respectively. In addition, the Efficacy in assay [3] was determined as 77%; in [4], 94%. The EC50 in [7] is 79 nM; in assay [8], 6.1 nM.

Regarding `CCCN(CCCCNC(=O)/N=N/c1ccc(F)cc1)C1Cc2ccccc2C1`, the Ki came to 23 nM in assay [1]; 550 nM in [11]; 3300 nM in assay [12]; 36 nM in assay [5]; 5.8 nM in assay [13]; 34 nM in assay [6]. In addition, the inhibitory constant (Ki) was found to be 0.85 nM in [9], 7000 nM in assay [14] and 170 nM in [15]. For the same compound, the Ratio Ki in assay [2] was determined as 42; in assay [10], 27. Besides, the values for the Efficacy in [3] and in assay [4] were 81% and 84%, respectively. Further, the results for the half-maximal effective concentration (EC50) in assay [7] and in [8] were 68 nM and 2.6 nM, respectively.

(Values after ChEMBL document CHEMBL3588764, “Fluoro-substituted phenylazocarboxamides: Dopaminergic behavior and N-arylating properties for irreversible binding” (Bioorg Med Chem, 2015).)
